Screening data as filed in PubChem.
M1 agonist = M1 muscarinic receptor agonism | CHO-M1 cells, Fluo-4 calcium fluorescence, agonist mode; active compounds read high | B-score at 10 µM | 3% of 64,000 active | AID 626;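 active = fluorescence rise, raw or as B-score row- and column-corrected plate score, outside the 99.7% band of its plate's samples, either direction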
BAP1 inh = inhibitors of human BAP1 deubiquitinase; Q92560; recombinant BAP1, Ub-AMC hydrolysis fluorescence kinetic; active compounds read low; calls only at 20 µM; 0.48% of 72,000 active; AID 436;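 active = activity remaining at or below 50% of control, provided the compound also passes the data quality filters; inactive = the rest, including low values that fail the filters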
Hsp90 block = displaces geldanamycin probe from tumor Hsp90 | inhibition, % at 30 µM | 0.35% of 64,000 active | AID 429 | NCI-N417 lysate Hsp90, Cy3B-geldanamycin FP displacement;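 active = inhibition above 50%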
tolC growth inh = growth inhibitors of E. coli BW25113 tolC mutant; OD615; growth inhibition, % at 10 µM (by protocol); 2.2% of 65,000 active;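 active = growth inhibition at or above a cutoff equal to the mean over every tested compound plus 3 SD, cut at about 60% in these data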;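 note: growth measured after 20 h incubation at 37 °C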
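signal = optical density read at 615 nm | test system = E. coli ΔtolC::kan strain BW25113 | timing = 20 h compound exposure of bacteria at 37 °C | buffer or medium = LB medium plus 50 µg/mL kanamycin | compound dosing = 10 µM final, single dose | evaluation = % inhibition of E. coli growth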
Ecoli WT expand = E. coli BW25113 growth inhibition, expanded screen. 0.15% of 98,000 active. growth inhibition, % at 100 µM. OD600 absorbance;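 active = growth inhibition above about 50% at one test dose, limit read from the data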;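 note: growth measured after 20 h incubation at 37 °C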
M1 antag = antagonists of rat M1 muscarinic receptor. P08482. CHO-M1 cells, Fluo-4 calcium, ACh EC80 antagonist mode; active compounds read low. B-score at 10 µM. 3.4% of 64,000 active;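 active = calcium fluorescence response, raw or row-and-column corrected B-score, differing from the plate sample mean either way at a set confidence level, mostly lower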
M1 agonist conf = confirmation of rat M1 muscarinic receptor agonists; shares compounds with M1 agonist; CHO-M1 cells, Fluo-4 calcium fluorescence, agonist mode; actives lie on both sides; fluorescence change (max-min) at 10 µM; 19% of 1,700 active;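 active = fluorescence change differs from the solvent-only DMSO control mean at a set confidence level in both duplicate runs; inconclusive = differs from solvent-only control mean in just one of two runs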;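 note: an EC20 dose of acetylcholine follows compound addition during the same imaging run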
M4 ag counter = rat M4 muscarinic agonism, M1 counter-screen; shares compounds with M1 agonist; CHO M4/Gqi5 cells, Fluo-4 calcium fluorescence, agonist mode; actives lie on both sides; fluorescence change (max-min) at 10 µM; 9% of 1,700 active; AID 1741;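 active = fluorescence change differing from the plate's solvent-only control wells at 99.7% confidence in both duplicates, whether higher or lower; inconclusive = differs from solvent controls in only one of two duplicates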
Target sequence (P08485 whole entry, looked up): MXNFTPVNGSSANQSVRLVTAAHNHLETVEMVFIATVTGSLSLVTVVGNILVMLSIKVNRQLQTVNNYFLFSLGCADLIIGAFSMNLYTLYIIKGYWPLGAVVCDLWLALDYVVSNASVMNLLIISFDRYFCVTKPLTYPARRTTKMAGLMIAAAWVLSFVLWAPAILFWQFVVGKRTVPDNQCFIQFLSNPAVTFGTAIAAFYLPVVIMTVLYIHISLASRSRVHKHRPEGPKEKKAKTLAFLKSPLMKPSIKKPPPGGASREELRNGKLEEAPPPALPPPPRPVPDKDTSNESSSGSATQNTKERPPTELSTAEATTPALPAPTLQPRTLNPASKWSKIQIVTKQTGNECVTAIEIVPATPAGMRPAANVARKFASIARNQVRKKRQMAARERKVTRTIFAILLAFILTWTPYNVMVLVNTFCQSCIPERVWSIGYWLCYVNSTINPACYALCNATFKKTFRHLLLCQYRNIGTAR
Of the large screens only hits and unclear results are named; the others gave an inactive call (follow-up assays come after a bar, where shown). Compounds with a hit are over-represented: about 5.1% of the library has one in this group of screens.

COc1ccc(C=Nc2ccccc2C(=O)O)cc1	none (no result: M1 agonist, Hsp90 block, tolC growth inh, Ecoli WT expand, M1 antag)
CCOC(=O)C1CCN(C(c2cc3c(C)ccc(C)c3[nH]c2=O)c2nnnn2C2CCCCC2)CC1 (stereo not given)	M1 agonist 2.6 (not shown: BAP1 inh) | M1 agonist conf -33 | M4 ag counter inactive
Cc1noc(C)c1S(=O)(=O)N(CC(=O)Nc1ccc2c(c1)OCO2)c1ccc(C(C)C)cc1	none
CCCC(=O)Oc1cc2c(C(=O)OCC)c(C)n(C)c2c2ccccc12	none (no result: M1 agonist, Hsp90 block, tolC growth inh, Ecoli WT expand, M1 antag)
CCCn1nnnc1SCC(=O)NCc1ccc2c(c1)OCO2	M1 agonist 3 | M1 agonist conf inactive | M4 ag counter inactive
O=C(Nc1cccc(-c2cn3cccnc3n2)c1)c1ccc2c(c1)OCO2	M1 agonist 3 (not shown: BAP1 inh) | M1 agonist conf inconclusive | M4 ag counter inconclusive
CC1(C)Cc2c(C#N)c(N3CCOCC3)nc(Cc3ccccc3)c2CO1	M1 agonist 4.2 | M1 agonist conf inactive | M4 ag counter inconclusive
CCOC(=O)N1CCN(C(=O)CSc2nnc(-c3ccc(C(C)(C)C)cc3)o2)CC1	M1 agonist 6.9 | M1 agonist conf inactive | M4 ag counter inactive
COc1cccc(NC(=O)c2ccc(S(=O)(=O)N3CCCCC3)cc2)c1	none
C/C(N)=C(/C#N)C(=O)CSc1nc2cc(Cl)ccc2s1	M1 agonist 5.1 | M1 agonist conf inactive | M4 ag counter inactive
O=C(c1cccc(S(=O)(=O)N2CCOCC2)c1)N1CCc2ccccc21	none (no result: M1 agonist, Hsp90 block, tolC growth inh, Ecoli WT expand, M1 antag)
CC(C)n1nnnc1SCC(=O)NCc1ccc2c(c1)OCO2	none (no result: M1 agonist, BAP1 inh, Hsp90 block, tolC growth inh, M1 antag)
O=C(C[n+]1cc(Br)cc2ccccc21)c1ccc(NC(=O)c2ccccc2)cc1	none (no result: M1 agonist, Hsp90 block, tolC growth inh, Ecoli WT expand, M1 antag)
CCN(c1ccccc1)S(=O)(=O)c1ccc(F)cc1C	M1 agonist 15 | M1 agonist conf inconclusive | M4 ag counter inactive
O=C(CS(=O)(=O)c1c[nH]c2ccccc12)Nc1ccc2c(c1)OCCO2	M1 agonist 3.2 (no result: BAP1 inh, Hsp90 block) | M1 agonist conf inactive | M4 ag counter inactive
CC1(C)Cc2c(C#N)c(SCC(=O)c3ccccc3)nc(N3CCOCC3)c2CO1	M1 agonist 6.7 | M1 agonist conf inactive | M4 ag counter inconclusive
Cc1ccc(C(=O)CSC2=C(C#N)C(c3ccco3)C3=C(CCCC3=O)N2)cc1 (stereo not given)	none
CC(=O)OCCn1ccc(=O)[nH]c1=O	none (no result: M1 agonist, Hsp90 block, tolC growth inh, Ecoli WT expand, M1 antag)
CCn1c(SCC(=O)Nc2nc3ccccc3s2)nc2c(c1=O)SC(C)C2 (stereo not given)	M1 agonist 2.3 | M1 agonist conf inconclusive | M4 ag counter inactive
CC1(C)Cc2c(C#N)c(N3CCOCC3)nc(-c3ccccc3)c2CO1	none (not shown: BAP1 inh)
C/C(N)=C(/C#N)C(=O)CSc1nnc(Nc2cccc(C)c2)s1	none (no result: Ecoli WT expand)
COc1ccc(OC)c(/C=c2\sc3nc(-c4cccs4)nn3c2=O)c1	M1 agonist 13 | M1 agonist conf 478 | M4 ag counter 556
COc1ccc(-c2nn3c(-c4ccco4)nnc3s2)cc1OC	none
CC(=Nc1ccc(C)cc1)c1sc2ccccc2c1O	none (no result: M1 agonist, BAP1 inh, Hsp90 block, tolC growth inh, M1 antag)
Cc1[nH]nc2c1C1(CCN(C(=O)c3ccccc3)CC1)C(C#N)=C(N)O2	M1 agonist 23 | M1 agonist conf inactive | M4 ag counter inactive
CCOC(=O)C(C)Sc1nnc(CNC(=O)c2ccc(OC)cc2)n1C1CCCCC1 (stereo not given)	M1 agonist 3.3 | M1 agonist conf inconclusive | M4 ag counter inconclusive
O=[N+]([O-])c1cccc(C=Nc2ccc(S(=O)(=O)c3ccc(N=Cc4cccc([N+](=O)[O-])c4)cc3)cc2)c1	none (no result: M1 agonist, Hsp90 block, tolC growth inh, Ecoli WT expand, M1 antag)
COc1ccc(OCC(=O)N2CCN(c3nnc(-c4ccccc4)c4ccccc34)CC2)cc1	M1 agonist 7.3, M1 antag -7 | M1 agonist conf inconclusive | M4 ag counter inactive
Cc1nn(-c2ccccc2)c(C)c1C(=O)OCC(=O)c1c(N)n(CC(C)C)c(=O)n(C)c1=O	M1 agonist 4.1 | M1 agonist conf inactive | M4 ag counter inactive
COc1cc(C2NC(=S)NC(C)=C2C(N)=O)ccc1OCC(C)C (stereo not given)	none (no result: M1 agonist, Hsp90 block, tolC growth inh, Ecoli WT expand, M1 antag)
Cc1ccc2cc(C#N)c(N3CCCN(C(=O)C4CCCO4)CC3)nc2c1C (stereo not given)	M1 agonist 4.1 | M1 agonist conf inactive | M4 ag counter inactive
Cc1ccc2[nH]c3c(c2c1)CN(C(=O)CN1CCN(c2cccc(C)c2C)CC1)CC3	M1 agonist -3 | M1 agonist conf inactive | M4 ag counter inactive
N#Cc1ccc(N=c2oc3ccccc3cc2-c2nc3ccccc3[nH]2)cc1	none (no result: M1 agonist, Hsp90 block, tolC growth inh, Ecoli WT expand, M1 antag)
COc1ccc(OC)c(CN2CCN(C(=O)c3cccs3)CC2)c1	M1 agonist 15 | M1 agonist conf inactive | M4 ag counter inconclusive
C=CCNC(=O)c1sc2cc(Cl)ccc2c1Cl	none (no result: M1 agonist, Hsp90 block, tolC growth inh, Ecoli WT expand, M1 antag)
CCn1c(C)nc2cc(C(=O)OC(C(F)(F)C(F)F)C(F)(F)C(F)F)ccc21	M1 agonist 11, M1 antag -0.79 | M1 agonist conf inactive | M4 ag counter inactive
CCC(C)(C)NC(=O)C(c1ccco1)N(C(=O)Cn1nnc2ccccc21)c1ccc2c(c1)OCO2 (stereo not given)	M1 agonist 17 | M1 agonist conf -32 | M4 ag counter inconclusive
CCOc1ccc2nc(N3CCCC(C(=O)NCCCN4CCOCC4)C3)sc2c1 (stereo not given)	M1 agonist 2.1 | M1 agonist conf inactive | M4 ag counter inactive
O=C1c2cccc3c(N4CCOCC4)ccc(c23)C(=O)N1CCOC(=O)C12CC3CC(CC(C3)C1)C2	none (no result: M1 agonist, Hsp90 block, tolC growth inh, Ecoli WT expand, M1 antag)
COCCNC(=O)c1c(N)n(CCC2=CCCCC2)c2nc3ccccc3nc12	M1 agonist 6.2 | M1 agonist conf inactive | M4 ag counter inactive
CC(=Nc1cccc(O)c1)c1sc2ccccc2c1O	M1 agonist 5.4 | M1 agonist conf inactive | M4 ag counter inactive
COc1ccc(C2CC(C(F)(F)F)n3nc(C(=O)NCCc4ccccc4)c(Cl)c3N2)cc1 (stereo not given)	none (no result: M1 agonist, Hsp90 block, tolC growth inh, Ecoli WT expand, M1 antag)
Cc1cc(C)cc(OCC(=O)Nc2cccc(-c3nnc(-c4ccco4)o3)c2)c1	M1 agonist 4.5 (not shown: BAP1 inh) | M1 agonist conf -30 | M4 ag counter inactive
CC(C)N(Cc1nc(-c2ccc(Cl)cc2)no1)C(=O)CCC1CCCC1	M1 agonist 3.4, tolC growth inh 72 | M1 agonist conf inconclusive | M4 ag counter inactive
CCn1c(COc2ccccc2C)nnc1SCC(=O)CC(=O)Nc1ccccc1	M1 agonist 3.3, M1 antag 2.7 | M1 agonist conf inconclusive | M4 ag counter inactive
